pEC50: −log10 of the molar value. Where only a bound is given, the exact number is not on record here.

One may read the pEC50 as the negative decadic logarithm of the EC50, by convention in mol/L. Usually CC50 stands for the concentration that lowers cell viability or growth by half.

For one data set, the system named is Human immunodeficiency virus 1. The data set is described as follows: Ratio of EC50 for HIV-1 harboring reverse transcriptase K103N mutant infected in human MT4 cells to EC50 for HIV1 NL4-3 infected in human MT4 cells.
Details: not given
The format is functional. The essentials:
(§1)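 Fold change calculated as EC50 against the stated resistant mutant HIV-1 strain divided by EC50 against wild-type NL4-3. Both EC50s come from MTT read-out of virus-induced death in MT-4 cells, mean of two to three independent experiments each in triplicate.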
For the compound `Cc1cc(C)cc(S(=O)(=O)c2c(C(=O)NC(C)C(=O)NCc3ccccc3F)[nH]c3ccc(Cl)cc23)c1` (racemic), the “Ratio EC50” value turned out to be 43.

On to `Cc1cc(C)cc(S(=O)(=O)c2c(C(=O)NCC(=O)NC(C)c3ccccc3)[nH]c3ccc(Cl)cc23)c1` (racemic), for which the “Ratio EC50” value came to 350.

Take `Cc1cc(C)cc(S(=O)(=O)c2c(C(=O)NC(C)C(=O)NC(C)c3ccccc3F)[nH]c3ccc(Cl)cc23)c1` (racemic): the Ratio EC50 came out at 60.

In the case of `Cc1cc(C)cc(S(=O)(=O)c2c(C(=O)NC(C)C(=O)NCCn3c(C)cnc3[N+](=O)[O-])[nH]c3ccc(Cl)cc23)c1` (racemic), the “Ratio EC50” value is given as 850.

A further data set deals with Human immunodeficiency virus 1. The data set is described as follows: Ratio of EC50 for HIV-1 harboring reverse transcriptase Y181C mutant infected in human MT4 cells to EC50 for HIV1 NL4-3 infected in human MT4 cells. The format is functional.
Details: not given
An outline of the steps:
as §1
`Cc1cc(C)cc(S(=O)(=O)c2c(C(=O)NC(C)C(=O)NCc3ccccc3F)[nH]c3ccc(Cl)cc23)c1` (racemic): the “Ratio EC50” value worked out at 155.

For the compound `Cc1cc(C)cc(S(=O)(=O)c2c(C(=O)NCC(=O)NC(C)c3ccccc3)[nH]c3ccc(Cl)cc23)c1` (racemic), the “Ratio EC50” value amounted to 127.

Turning to `Cc1cc(C)cc(S(=O)(=O)c2c(C(=O)NC(C)C(=O)NC(C)c3ccccc3F)[nH]c3ccc(Cl)cc23)c1` (racemic), the “Ratio EC50” value came out at 180.

Turning to `Cc1cc(C)cc(S(=O)(=O)c2c(C(=O)NC(C)C(=O)NCCn3c(C)cnc3[N+](=O)[O-])[nH]c3ccc(Cl)cc23)c1` (racemic), the “Ratio EC50” value came out at 850.

The test system of another data set is Human immunodeficiency virus 1. The data set is described as follows: Antiviral activity against HIV1 harboring reverse transcriptase Y181C mutant infected in human […] cells assessed as protection against virus-induced cytopathic effect measured on day 5 post infection by MTT assay. The class given is functional, cell-based. Conditions: Human immunodeficiency virus 1, 120 h.
For the compound `Cc1cc(C)cc(S(=O)(=O)c2c(C(=O)NC(C)C(=O)NCc3ccccc3F)[nH]c3ccc(Cl)cc23)c1` (racemic), the negative logarithm of the EC50 (pEC50) is 7.03.

With `Cc1cc(C)cc(S(=O)(=O)c2c(C(=O)NCC(=O)NC(C)c3ccccc3)[nH]c3ccc(Cl)cc23)c1` (racemic), the pEC50 was 7.12.

As to `Cc1cc(C)cc(S(=O)(=O)c2c(C(=O)NC(C)C(=O)NC(C)c3ccccc3F)[nH]c3ccc(Cl)cc23)c1` (racemic), the pEC50 is 6.97.

For the compound `Cc1cc(C)cc(S(=O)(=O)c2c(C(=O)NC(C)C(=O)NCCn3c(C)cnc3[N+](=O)[O-])[nH]c3ccc(Cl)cc23)c1` (racemic), the negative-log EC50 (pEC50) is 6.77.

In another data set the test system is Human immunodeficiency virus 1. The data set can be described thus: Antiviral activity against HIV1 NL4-3 infected in human […] cells assessed as protection against virus-induced cytopathic effect measured on day 5 post infection by MTT assay. Conditions: Human immunodeficiency virus 1, NL4-3, 120 h. The class given is functional, cell-based. The essentials: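 Values are means of two to three independent experiments, each run in triplicate. The lowest detectable concentration is reported where activity fell below the assay limit.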
Background: Cytopathic effects are the visible damage that an infection or toxin causes in cultured cells.
`Cc1cc(C)cc(S(=O)(=O)c2c(C(=O)NC(C)C(=O)NCc3ccccc3F)[nH]c3ccc(Cl)cc23)c1` (racemic): the negative-log EC50 (pEC50) is 9.22.

In the case of `Cc1cc(C)cc(S(=O)(=O)c2c(C(=O)NCC(=O)NC(C)c3ccccc3)[nH]c3ccc(Cl)cc23)c1` (racemic), the pEC50 is 9.22.

As to `Cc1cc(C)cc(S(=O)(=O)c2c(C(=O)NC(C)C(=O)NC(C)c3ccccc3F)[nH]c3ccc(Cl)cc23)c1` (racemic), the pEC50 was 9.22.

Turning to `Cc1cc(C)cc(S(=O)(=O)c2c(C(=O)NC(C)C(=O)NCCn3c(C)cnc3[N+](=O)[O-])[nH]c3ccc(Cl)cc23)c1` (racemic), the pEC50 was 9.70.

The next data set has as its system Human immunodeficiency virus 1. The data set can be described thus: Antiviral activity against HIV1 harboring reverse transcriptase Y188L mutant infected in human […] cells assessed as protection against virus-induced cytopathic effect measured on day 5 post infection by MTT assay. The format is functional, cell-based. Conditions: Human immunodeficiency virus 1, 120 h.
Take `Cc1cc(C)cc(S(=O)(=O)c2c(C(=O)NC(C)C(=O)NCc3ccccc3F)[nH]c3ccc(Cl)cc23)c1` (racemic): the pEC50 is 5.37.

For the compound `Cc1cc(C)cc(S(=O)(=O)c2c(C(=O)NCC(=O)NC(C)c3ccccc3)[nH]c3ccc(Cl)cc23)c1` (racemic), the pEC50 is 5.79.

As for `Cc1cc(C)cc(S(=O)(=O)c2c(C(=O)NC(C)C(=O)NC(C)c3ccccc3F)[nH]c3ccc(Cl)cc23)c1` (racemic), the pEC50 is < 4.82.

Take `Cc1cc(C)cc(S(=O)(=O)c2c(C(=O)NC(C)C(=O)NCCn3c(C)cnc3[N+](=O)[O-])[nH]c3ccc(Cl)cc23)c1` (racemic): the pEC50 is 5.32.

Tested on in the next data set: not listed separately
The data set is described as follows: Cytotoxicity against human MT4 cells assessed as cell viability by MTT assay. The class given is cell-based.
Details: not given
The essentials: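 Uninfected MT-4 cells scored for viability by MTT. […] Values are means of two to three independent experiments, each run in triplicate.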
On the technique in general: Tetrazolium dyes change colour on reduction, which living cells bring about.
For the compound `Cc1cc(C)cc(S(=O)(=O)c2c(C(=O)NC(C)C(=O)NCc3ccccc3F)[nH]c3ccc(Cl)cc23)c1` (racemic), the CC50 amounted to 23.3 µM.

Turning to `Cc1cc(C)cc(S(=O)(=O)c2c(C(=O)NCC(=O)NC(C)c3ccccc3)[nH]c3ccc(Cl)cc23)c1` (racemic), the half-maximal cytotoxic concentration (CC50) came out at 29.4 µM.

In the case of `Cc1cc(C)cc(S(=O)(=O)c2c(C(=O)NC(C)C(=O)NC(C)c3ccccc3F)[nH]c3ccc(Cl)cc23)c1` (racemic), the CC50 came out at 15.2 µM.

On to `Cc1cc(C)cc(S(=O)(=O)c2c(C(=O)NC(C)C(=O)NCCn3c(C)cnc3[N+](=O)[O-])[nH]c3ccc(Cl)cc23)c1` (racemic), for which the cytotoxic concentration (CC50) came to 16 µM.

Another data set relates to Human immunodeficiency virus 1. The data set is described as follows: Antiviral activity against HIV1 harboring reverse transcriptase K103N /[…] double mutant infected in human […] cells assessed as protection against virus-induced cytopathic effect measured on day 5 post infection by MTT assay. The class given is functional, cell-based. Conditions: Human immunodeficiency virus 1, 120 h.
For `Cc1cc(C)cc(S(=O)(=O)c2c(C(=O)NC(C)C(=O)NCc3ccccc3F)[nH]c3ccc(Cl)cc23)c1` (racemic), the pEC50 is < 4.63.

With `Cc1cc(C)cc(S(=O)(=O)c2c(C(=O)NCC(=O)NC(C)c3ccccc3)[nH]c3ccc(Cl)cc23)c1` (racemic), the pEC50 is < 4.53.

For `Cc1cc(C)cc(S(=O)(=O)c2c(C(=O)NC(C)C(=O)NC(C)c3ccccc3F)[nH]c3ccc(Cl)cc23)c1` (racemic), the pEC50 is 5.19.

With `Cc1cc(C)cc(S(=O)(=O)c2c(C(=O)NC(C)C(=O)NCCn3c(C)cnc3[N+](=O)[O-])[nH]c3ccc(Cl)cc23)c1` (racemic), the pEC50 was 5.28.

The subject of another data set is Human immunodeficiency virus 1. The data set can be described thus: Ratio of EC50 for HIV-1 harboring reverse transcriptase K103N/[…] double mutant infected in human MT4 cells to EC50 for HIV1 NL4-3 infected in human MT4 cells. The class given is functional.
Details: not given
An outline of the steps: as §1
As for `Cc1cc(C)cc(S(=O)(=O)c2c(C(=O)NC(C)C(=O)NCc3ccccc3F)[nH]c3ccc(Cl)cc23)c1` (racemic), the “Ratio EC50” value was >38775.

Consider `Cc1cc(C)cc(S(=O)(=O)c2c(C(=O)NCC(=O)NC(C)c3ccccc3)[nH]c3ccc(Cl)cc23)c1` (racemic), for which the “Ratio EC50” value was >48978.

With `Cc1cc(C)cc(S(=O)(=O)c2c(C(=O)NC(C)C(=O)NC(C)c3ccccc3F)[nH]c3ccc(Cl)cc23)c1` (racemic), the “Ratio EC50” value came out at 10790.

`Cc1cc(C)cc(S(=O)(=O)c2c(C(=O)NC(C)C(=O)NCCn3c(C)cnc3[N+](=O)[O-])[nH]c3ccc(Cl)cc23)c1` (racemic): the “Ratio EC50” value was 26405.

For another data set, the system named is Human immunodeficiency virus 1. The data set is described as follows: Antiviral activity against HIV1 harboring reverse transcriptase K103N mutant infected in human […] cells assessed as protection against virus-induced cytopathic effect measured on day 5 post infection by MTT assay. The format is functional, cell-based. Conditions: Human immunodeficiency virus 1, 120 h.
Take `Cc1cc(C)cc(S(=O)(=O)c2c(C(=O)NC(C)C(=O)NCc3ccccc3F)[nH]c3ccc(Cl)cc23)c1` (racemic): the pEC50 is 7.59.

With `Cc1cc(C)cc(S(=O)(=O)c2c(C(=O)NCC(=O)NC(C)c3ccccc3)[nH]c3ccc(Cl)cc23)c1` (racemic), the pEC50 was 6.68.

In the case of `Cc1cc(C)cc(S(=O)(=O)c2c(C(=O)NC(C)C(=O)NC(C)c3ccccc3F)[nH]c3ccc(Cl)cc23)c1` (racemic), the pEC50 was 7.44.

`Cc1cc(C)cc(S(=O)(=O)c2c(C(=O)NC(C)C(=O)NCCn3c(C)cnc3[N+](=O)[O-])[nH]c3ccc(Cl)cc23)c1` (racemic): the pEC50 was 6.77.

A further data set has as its system Human immunodeficiency virus 1. The data set is described as follows: Ratio of EC50 for HIV-1 harboring reverse transcriptase Y188L mutant infected in human MT4 cells to EC50 for HIV1 NL4-3 infected in human MT4 cells. The format is functional.
Details: not given
An outline of the steps: as §1
Turning to `Cc1cc(C)cc(S(=O)(=O)c2c(C(=O)NC(C)C(=O)NCc3ccccc3F)[nH]c3ccc(Cl)cc23)c1` (racemic), the “Ratio EC50” value is given as 7067.

For the compound `Cc1cc(C)cc(S(=O)(=O)c2c(C(=O)NCC(=O)NC(C)c3ccccc3)[nH]c3ccc(Cl)cc23)c1` (racemic), the “Ratio EC50” value is reported as 2703.

For `Cc1cc(C)cc(S(=O)(=O)c2c(C(=O)NC(C)C(=O)NC(C)c3ccccc3F)[nH]c3ccc(Cl)cc23)c1` (racemic), the “Ratio EC50” value is reported as >25387.

Regarding `Cc1cc(C)cc(S(=O)(=O)c2c(C(=O)NC(C)C(=O)NCCn3c(C)cnc3[N+](=O)[O-])[nH]c3ccc(Cl)cc23)c1` (racemic), the “Ratio EC50” value turned out to be 23850.

Tested on in another data set: not listed separately
The data set is described as follows: Selectivity index, ratio of CC50 for human MT4 cells to EC50 for HIV1 NL4-3 infected in human MT4 cells. The format is toxicity, cell-based. Conditions: read-out: Ratio CC50/EC50. The essentials:
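SI computed as CC50/EC50, using the MTT-based CC50 in uninfected MT-4 cells and the MTT-based EC50 against HIV-1 NL4-3-induced cell death in MT-4 cells. Experiments were run in triplicate, two to three times.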
For the compound `Cc1cc(C)cc(S(=O)(=O)c2c(C(=O)NC(C)C(=O)NCc3ccccc3F)[nH]c3ccc(Cl)cc23)c1` (racemic), the selectivity ratio turned out to be 23300.

Take `Cc1cc(C)cc(S(=O)(=O)c2c(C(=O)NCC(=O)NC(C)c3ccccc3)[nH]c3ccc(Cl)cc23)c1` (racemic): the selectivity ratio is > 49000.

Take `Cc1cc(C)cc(S(=O)(=O)c2c(C(=O)NC(C)C(=O)NC(C)c3ccccc3F)[nH]c3ccc(Cl)cc23)c1` (racemic): the selectivity ratio was > 25400.

With `Cc1cc(C)cc(S(=O)(=O)c2c(C(=O)NC(C)C(=O)NCCn3c(C)cnc3[N+](=O)[O-])[nH]c3ccc(Cl)cc23)c1` (racemic), the selectivity ratio amounted to 94200.

The record behind these values is ChEMBL document CHEMBL4038304, “Chiral Indolylarylsulfone Non-Nucleoside Reverse Transcriptase Inhibitors as New Potent and Broad Spectrum Anti-HIV-1 Agents” (J Med Chem, 2017).
